Calls of active or inactive are those of the source. The rule behind the calls is not given here. Square brackets hold non-standard residues; d marks the D form. Peptide text beside a SMILES is read from it. dalloThr(PO3H2) = C[C@@H](OP(=O)(O)O)[C@@H](N)C(=O)O; d(pT) = C[C@H](OP(=O)(O)O)[C@@H](N)C(=O)O; 2Nal = N[C@@H](Cc1ccc2ccccc2c1)C(=O)O; Pip = O=C(O)[C@@H]1CCCCN1

Data set [1] has as its system HeLa. Put plainly: Cellular uptake in human HeLa cells assessed as nuclear localization at 1 uM after 48 hrs by fluorescence microscopy. Format: ADME, cell-based. In short, it runs like this:
(§1)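 HeLa cells in DME + 10% FBS, 1% pen/strep, 37 °C, 5% CO2, grown on cover glass. Given 0 or 1.0 μM FITC-labeled peptide (FITC on the Glu side chain via a Lys linker) for 48 h. Then PBS-washed, fixed in 3.7% paraformaldehyde, permeabilized with goat serum/Triton X-100, DAPI-stained, and imaged by fluorescence microscopy.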

The subject of data set [2] is HeLa. Put plainly: Cellular uptake in human HeLa cells assessed as cytoplasmic localization at 1 uM after 48 hrs by fluorescence microscopy. Type of data set: ADME, cell-based. In short, it runs like this:
as §1

Another data set has as its system BT-474. The data set can be described thus: Antiproliferative activity against human BT474 cells at […] after 6 days. Format: functional.
The target of data set [3] is Peptidyl-prolyl cis-trans isomerase NIMA-interacting 1 (Homo sapiens) (UniProt Q13526). Put plainly: Inhibition of Pin1 in human BT474 cells assessed as increase in SMRT level at 5 uM by Western blotting. Type of data set: cell-based. As to conditions: BT-474. The essentials: (§2)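 Cells given peptide for 48 h: HeLa in DME + 10% FBS, pen/strep; BT-474 in Hybri-Care DME + 10% FBS. Vehicle control DMSO. Lysed in RIPA with protease inhibitors, equal protein (Bradford) on 8% SDS-PAGE, nitrocellulose transfer, milk block. Probed with anti-SMRT, anti-PML and anti-β-actin (loading), HRP secondary, chemiluminescent detection.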
Sequence of Peptidyl-prolyl cis-trans isomerase NIMA-interacting 1 (Homo sapiens) (Q13526 whole entry): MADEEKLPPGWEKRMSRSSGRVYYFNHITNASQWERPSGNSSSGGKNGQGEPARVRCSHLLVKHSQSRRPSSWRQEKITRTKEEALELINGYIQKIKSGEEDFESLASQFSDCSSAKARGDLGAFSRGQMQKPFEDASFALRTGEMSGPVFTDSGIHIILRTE

Data set [4] shares this target. The data set can be described thus: Inhibition of Pin1 in human BT474 cells assessed as increase in PML level at 5 uM by Western blotting. Type of data set: cell-based. As to conditions: BT-474. The essentials:
as §2

As to `C[C@@H](OP(=O)(O)O)[C@H]1NC(=O)[C@@H](CCCNC(=N)N)NC(=O)[C@@H](CCCNC(=N)N)NC(=O)[C@H](CCC(N)=O)NC(=O)[C@H](CCCNC(=N)N)NC(=O)[C@H](Cc2ccc3ccccc3c2)NC(=O)[C@@H]2CCCCN2C1=O`, the Drug uptake result in the data set with HeLa [1] and in the data set on HeLa [2] was “Active” each time.

Regarding `C[C@H](O)[C@H]1NC(=O)[C@@H](CCCNC(=N)N)NC(=O)[C@@H](CCCNC(=N)N)NC(=O)[C@H](CCC(N)=O)NC(=O)[C@H](CCCNC(=N)N)NC(=O)[C@H](Cc2ccc3ccccc3c2)NC(=O)[C@@H]2CCCCN2C1=O`, the Drug uptake entry in the data set on HeLa [1] and in the data set with HeLa [2] was “Active” each time.

Turning to `C[C@H]1NC(=O)[C@H](CCC(N)=O)NC(=O)[C@H](CCCN)NC(=O)[C@H](Cc2ccc3ccccc3c2)NC(=O)[C@@H]2CCCCN2C(=O)[C@@H]([C@@H](C)OP(=O)(O)O)NC(=O)CNC1=O`, the result in the data set on BT-474 was inactive.

Take `C[C@H](O)[C@H]1NC(=O)[C@H](CCCNC(=N)N)NC(=O)[C@H](CCCNC(=N)N)NC(=O)[C@H](CCCNC(=N)N)NC(=O)[C@H](CCC(N)=O)NC(=O)[C@H](CCCNC(=N)N)NC(=O)[C@H](CCCNC(=N)N)NC(=O)[C@H](Cc2ccc3ccccc3c2)NC(=O)[C@@H]2CCCCN2C1=O` (cyclo([2Nal]RRQRRR[dT][Pip])): the Drug uptake result in the data set with HeLa [1] and with HeLa [2] was “Active” each time.

For the molecule `C[C@@H](OP(=O)(O)O)[C@H]1NC(=O)[C@H](CCCNC(=N)N)NC(=O)[C@H](CCCNC(=N)N)NC(=O)[C@H](CCCNC(=N)N)NC(=O)[C@H](CCC(N)=O)NC(=O)[C@H](CCCNC(=N)N)NC(=O)[C@H](CCCNC(=N)N)NC(=O)[C@H](Cc2ccc3ccccc3c2)NC(=O)[C@@H]2CCCCN2C1=O` (cyclo([2Nal]RRQRRR[dalloThr(PO3H2)][Pip])), the outcome in data set [3] and in data set [4] was Active. Further, the Drug uptake entry in the data set on HeLa [1] and with HeLa [2] was “Active” throughout.

As to `C[C@H](OP(=O)(O)O)[C@H]1NC(=O)[C@@H](CCCNC(=N)N)NC(=O)[C@@H](CCCNC(=N)N)NC(=O)[C@H](CCC(N)=O)NC(=O)[C@@H](CCCNC(=N)N)NC(=O)[C@@H](CCCNC(=N)N)NC(=O)[C@@H](CCCNC(=N)N)NC(=O)[C@H](CCCNC(=N)N)NC(=O)[C@H](Cc2ccc3ccccc3c2)NC(=O)[C@@H]2CCCCN2C1=O` (cyclo([dR][dR][d(pT)][Pip][2Nal]R[dR][dR][dR]Q)), the Drug uptake result in the data set with HeLa [1] and in the data set with HeLa [2] was “Active” in each case.

For the molecule `C[C@H](O)[C@H]1NC(=O)[C@@H](CCCNC(=N)N)NC(=O)[C@@H](CCCNC(=N)N)NC(=O)[C@H](CCC(N)=O)NC(=O)[C@@H](CCCNC(=N)N)NC(=O)[C@@H](CCCNC(=N)N)NC(=O)[C@@H](CCCNC(=N)N)NC(=O)[C@H](CCCNC(=N)N)NC(=O)[C@H](Cc2ccc3ccccc3c2)NC(=O)[C@@H]2CCCCN2C1=O` (cyclo([dR][dR][dT][Pip][2Nal]R[dR][dR][dR]Q)), the Drug uptake entry with HeLa [1] and in the data set with HeLa [2] was “Active” throughout.

Turning to `CC1NC(=O)[C@H](CCC(N)=O)NC(=O)[C@H](Cc2ccc(O)cc2)NC(=O)[C@H](Cc2ccc3ccccc3c2)NC(=O)[C@@H]2CCCCN2C(=O)[C@@H]([C@@H](C)OP(=O)(O)O)NC(=O)CN(C)C1=O` (stereo in doubt), the outcome in the data set with BT-474 was inactive.

Values taken from ChEMBL document CHEMBL1156273, “Membrane permeable cyclic peptidyl inhibitors against human Peptidylprolyl Isomerase Pin1” (J Med Chem, 2010).
